Laboratory results taken from ChEMBL document CHEMBL1128374, “Preparation and in vitro activities of ethers of [D-serine]8-cyclosporin” (J Med Chem, 1995).
In brackets after ≈: the same amount, converted by molar mass.

What was measured:
Assay type in all cases: functional
[1] = species on record: Mus musculus; assay: In vitro inhibition of interleukin-2 (IL-2) production induced by stimulating lymphocytes derived from mouse spleens with the […]; settings: Spleen
Method in brief: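 Compounds added with concanavalin A to the primary culture; supernatants collected at 48 h. IL-2 content measured by growth of IL-2-dependent CTLL cells, read as tritiated thymidine incorporation after 48 h. IC50 determined, with cyclosporin A run in parallel.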

[2] = species on record: Mus musculus; assay: In vitro efficacy on humoral immune response by Mishell-Dutton assay (MD).
Method in brief: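 Spleen lymphocytes from female OF1 mice (ca. 10 x 10^6) cultured 3 days with sheep erythrocytes (ca. 30 x 10^6) and test compound. Cells then plated on agar with fresh erythrocytes; plaques form by complement lysis. Read-out is the count of antibody-producing plaque-forming cells. Cyclosporin A run in parallel.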

[3] = species on record: Mus musculus; assay: In vitro efficacy to suppress lymphocyte proliferation as measured by the incorporation of a labeled precursor ([3H]- thymidine) into DNA in Mixed Lymphocyte reaction (MLR).
Method in brief: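 Cells from spleens of female CBA mice aged 8–10 weeks (ca. 5 x 10^5). Compounds made up at 20 mg/mL in 9:1 (v/v) ethanol/Tween 80, then diluted in saline before adding to medium. Four concentrations per compound across 1.8–1000 ng/mL, in triplicate cultures. IC50 is the calculated concentration giving 50% inhibition of proliferation. Cyclosporin A run in parallel as control.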

IC50 [1] [µg/mL]	IC50 [2] [µg/mL]	Compound	IC50 [3] [µg/mL]
0.057 (≈ 0.0381 µM)	0.048 (≈ 0.0321 µM)	C/C=C/C[C@@H](C)[C@@H](O)[C@H]1C(=O)N[C@@H](CC)C(=O)N(C)CC(=O)N(C)[C@@H](CC(C)C)C(=O)N[C@@H](C(C)C)C(=O)N(C)[C@@H](CC(C)C)C(=O)N[C@@H](C)C(=O)N[C@H](COCCNS(=O)(=O)c2cccc3c(N(C)C)cccc23)C(=O)N(C)[C@@H](CC(C)C)C(=O)N(C)[C@@H](CC(C)C)C(=O)N(C)[C@@H](C(C)C)C(=O)N1C	0.11 (≈ 0.0736 µM)
0.024 (≈ 0.0195 µM)	< 0.01	C/C=C/C[C@@H](C)[C@@H](O)[C@H]1C(=O)N[C@@H](CC)C(=O)N(C)CC(=O)N(C)[C@@H](CC(C)C)C(=O)N[C@@H](C(C)C)C(=O)N(C)[C@@H](CC(C)C)C(=O)N[C@@H](C)C(=O)N[C@H](COC)C(=O)N(C)[C@@H](CC(C)C)C(=O)N(C)[C@@H](CC(C)C)C(=O)N(C)[C@@H](C(C)C)C(=O)N1C	< 0.008
0.095 (≈ 0.0726 µM)	0.46 (≈ 0.351 µM)	C/C=C/C[C@@H](C)[C@@H](O)[C@H]1C(=O)N[C@@H](CC)C(=O)N(C)CC(=O)N(C)[C@@H](CC(C)C)C(=O)N[C@@H](C(C)C)C(=O)N(C)[C@@H](CC(C)C)C(=O)N[C@@H](C)C(=O)N[C@H](COCc2ccccc2)C(=O)N(C)[C@@H](CC(C)C)C(=O)N(C)[C@@H](CC(C)C)C(=O)N(C)[C@@H](C(C)C)C(=O)N1C	0.25 (≈ 0.191 µM)
0.1 (≈ 0.0759 µM)	0.016 (≈ 0.0122 µM)	C=C(COC[C@H]1NC(=O)[C@H](C)NC(=O)[C@H](CC(C)C)N(C)C(=O)[C@H](C(C)C)NC(=O)[C@H](CC(C)C)N(C)C(=O)CN(C)C(=O)[C@H](CC)NC(=O)[C@H]([C@H](O)[C@H](C)C/C=C/C)N(C)C(=O)[C@H](C(C)C)N(C)C(=O)[C@H](CC(C)C)N(C)C(=O)[C@H](CC(C)C)N(C)C1=O)C(=O)OC	0.04 (≈ 0.0304 µM)
0.38 (≈ 0.301 µM)	0.095 (≈ 0.0753 µM)	C/C=C/C[C@@H](C)[C@@H](O)[C@H]1C(=O)N[C@@H](CC)C(=O)N(C)CC(=O)N(C)[C@@H](CC(C)C)C(=O)N[C@@H](C(C)C)C(=O)N(C)[C@@H](CC(C)C)C(=O)N[C@@H](C)C(=O)N[C@H](COCCN)C(=O)N(C)[C@@H](CC(C)C)C(=O)N(C)[C@@H](CC(C)C)C(=O)N(C)[C@@H](C(C)C)C(=O)N1C	0.22 (≈ 0.174 µM)
0.09 (≈ 0.0716 µM)	0.036 (≈ 0.0286 µM)	C#CCOC[C@H]1NC(=O)[C@H](C)NC(=O)[C@H](CC(C)C)N(C)C(=O)[C@H](C(C)C)NC(=O)[C@H](CC(C)C)N(C)C(=O)CN(C)C(=O)[C@H](CC)NC(=O)[C@H]([C@H](O)[C@H](C)C/C=C/C)N(C)C(=O)[C@H](C(C)C)N(C)C(=O)[C@H](CC(C)C)N(C)C(=O)[C@H](CC(C)C)N(C)C1=O	0.072 (≈ 0.0573 µM)
0.07 (≈ 0.0549 µM)	0.063 (≈ 0.0494 µM)	C/C=C/C[C@@H](C)[C@@H](O)[C@H]1C(=O)N[C@@H](CC)C(=O)N(C)CC(=O)N(C)[C@@H](CC(C)C)C(=O)N[C@@H](C(C)C)C(=O)N(C)[C@@H](CC(C)C)C(=O)N[C@@H](C)C(=O)N[C@H](COCC(N)=O)C(=O)N(C)[C@@H](CC(C)C)C(=O)N(C)[C@@H](CC(C)C)C(=O)N(C)[C@@H](C(C)C)C(=O)N1C	0.064 (≈ 0.0502 µM)

The remaining lines, values behind:

Compound	IC50 [1] [µg/mL]	IC50 [2] [µg/mL]	IC50 [3] [µg/mL]
C/C=C/C[C@@H](C)[C@@H](O)[C@H]1C(=O)N[C@@H](CC)C(=O)N(C)CC(=O)N(C)[C@@H](CC(C)C)C(=O)N[C@@H](C(C)C)C(=O)N(C)[C@@H](CC(C)C)C(=O)N[C@@H](C)C(=O)N[C@H](COCC(=O)OC(C)(C)C)C(=O)N(C)[C@@H](CC(C)C)C(=O)N(C)[C@@H](CC(C)C)C(=O)N(C)[C@@H](C(C)C)C(=O)N1C	> 1	0.41 (≈ 0.308 µM)	0.24 (≈ 0.18 µM)
C/C=C/C[C@@H](C)[C@@H](O)[C@H]1C(=O)N[C@@H](CC)C(=O)N(C)CC(=O)N(C)[C@@H](CC(C)C)C(=O)N[C@@H](C(C)C)C(=O)N(C)[C@@H](CC(C)C)C(=O)N[C@@H](C)C(=O)N[C@H](COCC(=O)O)C(=O)N(C)[C@@H](CC(C)C)C(=O)N(C)[C@@H](CC(C)C)C(=O)N(C)[C@@H](C(C)C)C(=O)N1C	0.53 (≈ 0.415 µM)	0.48 (≈ 0.376 µM)	0.44 (≈ 0.345 µM)
C/C=C/C[C@@H](C)[C@@H](O)[C@H]1C(=O)N[C@@H](CC)C(=O)N(C)CC(=O)N(C)[C@@H](CC(C)C)C(=O)N[C@@H](C(C)C)C(=O)N(C)[C@@H](CC(C)C)C(=O)N[C@@H](C)C(=O)N[C@H](COCCC2OCCO2)C(=O)N(C)[C@@H](CC(C)C)C(=O)N(C)[C@@H](CC(C)C)C(=O)N(C)[C@@H](C(C)C)C(=O)N1C	0.086 (≈ 0.0652 µM)	0.105 (≈ 0.0796 µM)	0.117 (≈ 0.0887 µM)
C=C(CO)COC[C@H]1NC(=O)[C@H](C)NC(=O)[C@H](CC(C)C)N(C)C(=O)[C@H](C(C)C)NC(=O)[C@H](CC(C)C)N(C)C(=O)CN(C)C(=O)[C@H](CC)NC(=O)[C@H]([C@H](O)[C@H](C)C/C=C/C)N(C)C(=O)[C@H](C(C)C)N(C)C(=O)[C@H](CC(C)C)N(C)C(=O)[C@H](CC(C)C)N(C)C1=O	0.048 (≈ 0.0372 µM)	0.032 (≈ 0.0248 µM)	< 0.008
C/C=C/C[C@@H](C)[C@@H](O)[C@H]1C(=O)N[C@@H](CC)C(=O)N(C)CC(=O)N(C)[C@@H](CC(C)C)C(=O)N[C@@H](C(C)C)C(=O)N(C)[C@@H](CC(C)C)C(=O)N[C@@H](C)C(=O)N[C@H](COCCOCCO)C(=O)N(C)[C@@H](CC(C)C)C(=O)N(C)[C@@H](CC(C)C)C(=O)N(C)[C@@H](C(C)C)C(=O)N1C	0.075 (≈ 0.0574 µM)	0.035 (≈ 0.0268 µM)	0.17 (≈ 0.13 µM)
C/C=C/C[C@@H](C)[C@@H](O)[C@H]1C(=O)N[C@@H](CC)C(=O)N(C)CC(=O)N(C)[C@@H](CC(C)C)C(=O)N[C@@H](C(C)C)C(=O)N(C)[C@@H](CC(C)C)C(=O)N[C@@H](C)C(=O)N[C@H](CO)C(=O)N(C)[C@@H](CC(C)C)C(=O)N(C)[C@@H](CC(C)C)C(=O)N(C)[C@@H](C(C)C)C(=O)N1C	< 0.008	0.026 (≈ 0.0213 µM)	< 0.008
C/C=C/C[C@@H](C)[C@@H](O)[C@H]1C(=O)N[C@@H](CC)C(=O)N(C)CC(=O)N(C)[C@@H](CC(C)C)C(=O)N[C@@H](C(C)C)C(=O)N(C)[C@@H](CC(C)C)C(=O)N[C@@H](C)C(=O)N[C@H](COCCOC(C)=O)C(=O)N(C)[C@@H](CC(C)C)C(=O)N(C)[C@@H](CC(C)C)C(=O)N(C)[C@@H](C(C)C)C(=O)N1C	0.012 (≈ 0.0092 µM)	0.028 (≈ 0.0215 µM)	0.018 (≈ 0.0138 µM)
C/C=C/C[C@@H](C)[C@@H](O)[C@H]1C(=O)N[C@@H](CC)C(=O)N(C)CC(=O)N(C)[C@@H](CC(C)C)C(=O)N[C@@H](C(C)C)C(=O)N(C)[C@@H](CC(C)C)C(=O)N[C@@H](C)C(=O)N[C@H](COCC(C)CO)C(=O)N(C)[C@@H](CC(C)C)C(=O)N(C)[C@@H](CC(C)C)C(=O)N(C)[C@@H](C(C)C)C(=O)N1C (stereo partly specified)	0.017 (≈ 0.0132 µM)	0.024 (≈ 0.0186 µM)	0.013 (≈ 0.0101 µM)
C=C(COC[C@H]1NC(=O)[C@H](C)NC(=O)[C@H](CC(C)C)N(C)C(=O)[C@H](C(C)C)NC(=O)[C@H](CC(C)C)N(C)C(=O)CN(C)C(=O)[C@H](CC)NC(=O)[C@H]([C@H](O)[C@H](C)C/C=C/C)N(C)C(=O)[C@H](C(C)C)N(C)C(=O)[C@H](CC(C)C)N(C)C(=O)[C@H](CC(C)C)N(C)C1=O)CO[Si](C)(C)C(C)(C)C	> 1	> 1	0.45 (≈ 0.321 µM)
C/C=C/C[C@@H](C)[C@@H](O)[C@H]1C(=O)N[C@@H](CC)C(=O)N(C)CC(=O)N(C)[C@@H](CC(C)C)C(=O)N[C@@H](C(C)C)C(=O)N(C)[C@@H](CC(C)C)C(=O)N[C@@H](C)C(=O)N[C@H](COCCO)C(=O)N(C)[C@@H](CC(C)C)C(=O)N(C)[C@@H](CC(C)C)C(=O)N(C)[C@@H](C(C)C)C(=O)N1C [OXECLOSPORIN]	0.006 (≈ 0.00475 µM)	0.018 (≈ 0.0143 µM)	< 0.008
